# Shown are actives, neighbours in structure and some others; about 2.3% of the full set was active somewhere.
# OXTR agonist: human OXTR agonists, primary screen, fluorescence, CHO-OTR cells, Fluo-8 calcium. Oxytocin receptor (Homo sapiens), P30559. Fluo-8 calcium fluorescence; normalized: DMSO 0%, oxytocin 100%. AID 2435, 2010. 320,000 tested, 0.32% active. activation, % at 3 µM;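 active means activation above the mean of all tested compounds plus 3 SD, cutoff set per screening run, cut at about 20% in these data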;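 further: peak over basal fluorescence ratio from a 100 s FLIPR kinetic read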
# Target sequence (P30559 whole entry, looked up): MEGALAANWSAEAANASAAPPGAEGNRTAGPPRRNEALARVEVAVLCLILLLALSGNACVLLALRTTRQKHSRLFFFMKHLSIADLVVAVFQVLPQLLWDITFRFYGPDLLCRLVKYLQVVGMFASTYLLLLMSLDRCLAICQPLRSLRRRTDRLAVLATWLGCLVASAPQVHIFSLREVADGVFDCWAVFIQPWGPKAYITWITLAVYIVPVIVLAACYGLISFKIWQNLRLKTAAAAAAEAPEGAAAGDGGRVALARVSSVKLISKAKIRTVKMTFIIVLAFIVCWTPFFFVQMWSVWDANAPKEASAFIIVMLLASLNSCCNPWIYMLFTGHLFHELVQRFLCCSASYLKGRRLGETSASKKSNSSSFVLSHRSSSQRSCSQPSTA
# OXTR potentiator: human OXTR potentiators, primary screen, fluorescence, CHO-OTR cells, Fluo-8 calcium. 320,000 tested, 0.061% active. Oxytocin receptor (Homo sapiens), P30559. Fluo-8 calcium fluorescence, potentiator mode; 0% = oxytocin EC15, 100% = EC100. AID 2445, 2010. activation, % at 3 µM;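 active means activation above that plate's cutoff, the mean activation of tested compounds plus 3 SD, cut at about 6.6% in these data, passing the limit was not always enough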;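 further: 100% uses oxytocin at 75 nM as the full agonist control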
#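 Assay system: CHO-OTR cells, human receptor / Also added: oxytocin at about EC15, sub-maximal agonist stimulus / Dosing: single dose, 3.0 µM nominal final compound concentration / Incubation: 6 min pre-incubation, 100 s read / Technique: Fluo-8 calcium dye fluorescence / Read-out: % activation vs EC15 and EC100 oxytocin / Benchmarks: EC15 oxytocin low, 75 nM oxytocin high / Replicates: singlicate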
# V1R ag counter: agonists of human V1a receptor, primary screen, counter-screen for OXTR agonist project, fluorescence, CHO-V1R cells | Fluo-8 calcium fluorescence, agonist mode; 0% DMSO, 100% 3 nM vasopressin | activation, % at 3 µM | 320,000 tested, 0.25% active | AID 2797, 2010;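 active means activation above the mean activation of all tested compounds plus 3 SD, per screening run, cut at about 20% in these data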;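 further: signal is peak over basal fluorescence ratio across a 100 second FLIPR read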
# TAAR1 antag: human TAAR1 antagonists, primary screen, Fluo-8 calcium fluorescence, CHO RD-HGA16 cells; Trace amine-associated receptor 1 (Homo sapiens), Q96RJ0; antagonist; inhibition, % at 3 µM; 360,000 tested, 1.5% active; AID 624466, 2012;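 active means inhibition above a per-plate cutoff, the mean inhibition of test compounds on that plate plus 3 SD, cut at about 49% in these data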;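 further: 0% = DMSO plus EC80 beta-PEA response and 100% = DMSO alone without agonist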
# Target sequence (Q96RJ0 whole entry, looked up): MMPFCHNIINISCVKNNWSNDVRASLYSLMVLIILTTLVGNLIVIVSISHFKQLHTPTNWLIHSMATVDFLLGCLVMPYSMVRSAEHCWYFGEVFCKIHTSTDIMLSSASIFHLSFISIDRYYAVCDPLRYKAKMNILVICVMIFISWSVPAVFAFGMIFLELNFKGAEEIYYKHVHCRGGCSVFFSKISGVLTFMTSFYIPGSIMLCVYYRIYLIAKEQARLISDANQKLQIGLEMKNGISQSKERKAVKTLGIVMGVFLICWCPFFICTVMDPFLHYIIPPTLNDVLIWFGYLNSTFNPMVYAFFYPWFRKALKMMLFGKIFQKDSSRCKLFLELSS
#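 Test system – hTAAR1-expressing CHO RD-HGA16 cells, Gα16-coupled · Also added – β-PEA at EC80 concentration, post-compound challenge · Compound – 3 µM, single point · Incubation – dye loading 75 min at 37 °C, then 30 min room temperature · Measured by – Fluo-8 intracellular calcium dye fluorescence, real-time kinetic reads · Benchmarks – vehicle and agonist controls · Replicates – singlicate, one well per test compound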
# TAAR1 ag: human TAAR1 agonists, primary screen, Fluo-8 calcium fluorescence, CHO RD-HGA16 cells; 360,000 tested, 0.99% active; Trace amine-associated receptor 1 (Homo sapiens), Q96RJ0; vehicle wells 0%, saturating PEA agonist 100%; AID 624467, 2012; activation, % at 3 µM;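 active means activation above the mean activation of all test compounds in the run plus 3 SD, cut at about 38% in these data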
#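 Benchmarks: low control DMSO, high control PEA (EC100); System: CHO RD-HGA16 cells carrying human TAAR1 plus Gα16; Detection: Fluo-8 fluorescence, 5 s baseline then 140 s kinetic read; Schedule: 17-24 h plating, Fluo-8 75 min 37 °C, 30 min RT; Read-out basis: % activation from peak over basal fluorescence ratio, DMSO-to-PEA scaled.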
# TAAR1 nonsel count: nonselective antagonists in TAAR1 counter-screen cells, counter-screen for hTAAR1 antagonist project, cell-based, fluorescence, calcium; shares compounds with TAAR1 antag; counterscreen cell line, antagonist mode; inhibition, % at 3 µM; 2,400 tested, 77% active; in the data active means inhibition above about 22%;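 further: CHO-Ga16 host cells stimulated with ATP at an EC80 level; 0% = agonist EC80 plus vehicle and 100% = vehicle without agonist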
# TAAR1 ant conf: human TAAR1 antagonists, retest of hits, confirmation, cell-based, fluorescence. shares compounds with TAAR1 antag. TAAR1-expressing cells, fluorescence antagonist read-out. inhibition, % at 3 µM. 2,400 tested, 40% active. AID 651785, 2012; in the data active means inhibition above about 49%;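 further: CHO-Ga16 host cells challenged with agonist PEA near its EC80; 0% = agonist at EC80 plus vehicle and 100% = vehicle with no agonist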
# Ga16 ag counter: calcium activation in Ga16-expressing cells, counter-screen for TAAR1 antagonist project, cell-based, fluorescence | shares compounds with TAAR1 antag | agonist counterscreen | activation, % at 3 µM | 2,400 tested, 18% active; in the data active means activation above about 12%;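 further: 0% = vehicle wells and 100% = saturating stimulus response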
# TAAR1 ag count: TAAR1 activation by candidate antagonists – cell-based, fluorescence, counter-screen for TAAR1 antagonist project | shares compounds with TAAR1 antag | hTAAR1 cell line, agonist mode | activation, % at 3 µM | 2,400 tested, 2% active; in the data active means activation above about 37%;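 further: CHO cells stably expressing TAAR1 with calcium dye readout; 0% = DMSO vehicle and 100% = full agonist response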
# An asterisk follows results filed as active; . = no result shown.
SMILES,OXTR agonist,OXTR potentiator,V1R ag counter,TAAR1 antag,TAAR1 ag,TAAR1 nonsel count,TAAR1 ant conf,Ga16 ag counter,TAAR1 ag count
CCOC(=O)c1cc(-c2ccccc2)nn1CC1CC(c2ccc(OC)cc2)=NO1 (stereo not drawn),1,-9,1,35,1,.,.,.,.
N#CC1(NC(=O)COC(=O)c2nc(Cl)c(Cl)c(N)c2Cl)CCCCC1,1,-9,0,7,4,.,.,.,.
Cc1ccc(-c2[nH]ncc2/C=N/n2c(C)nc3ccccc3c2=O)cc1,2,2,0,50*,11,23*,40,7,8
CSc1nc(C=Nc2ccccc2Cl)c(O)n1Cc1cccc(Cl)c1,-1,-8,0,-8,0,.,.,.,.
CC(C)C(=O)NNC(=O)CSc1nnnn1C(C)C,0,2,1,9,4,.,.,.,.
COc1cc(NC(=O)c2ccc(-c3cccc([N+](=O)[O-])c3)o2)ccc1NC(=O)C(C)C,1,-10,0,63*,8,31*,45,6,4
COc1cc(/C=C(\C#N)c2nc3ccc(C)cc3[nH]2)cc([N+](=O)[O-])c1O,.,.,.,5,7,.,.,.,.
CCCCCN(C(=O)CCC(=O)OC(C)C(=O)c1ccc(CC)cc1)c1c(N)n(CCCC)c(=O)[nH]c1=O (stereo not drawn),.,.,.,6,-1,.,.,.,.
COc1ccc(C2=CC(=O)C[C@H](c3ccc(F)cc3)C2)cc1OC,-1,-6,-1,92*,4,16,51*,0,-3
CCCc1cc(C(=O)Nc2ccc(C(=O)c3ccc(C)cc3)cc2)n(C)n1,1,-12,5,64*,-1,29*,49*,3,-2
CC[C@]1(C(=O)OC)[C@H]2C(=O)N(C)C(=O)[C@H]2[C@H]2CN(C)C(=NC)N21,.,.,.,-11,1,.,.,.,.
O=C(Nc1cccc(S(=O)(=O)N2CCCCCC2)c1)c1ccc(Cl)nc1,7,-9,10,54*,9,27*,37,8,7
COc1cc(O)c(CC=C(C)C)c(O)c1C(=O)CCc1ccc(O)cc1,14,-8,5,89*,26,44*,61*,16*,23
O=C(CSc1nnc(-c2ccc(Cl)cc2)n1-c1ccc(Cl)cc1)N/N=C/c1ccco1,0,-7,1,78*,13,27*,54*,8,6
CCN(CC)S(=O)(=O)c1ccc(N2CCOCC2)c(NC(=O)c2cc(-c3ccccn3)nc3ccccc23)c1,.,.,.,71*,18,27*,52*,8,11
COc1ccc(C(=O)Nc2ccc(-c3cn4ccsc4n3)cc2)cc1S(=O)(=O)N1CCOCC1,-1,-2,0,62*,17,25*,49*,6,4
CN(CC(=O)Nc1cccc(F)c1)C(=O)CSc1nc2ccccc2s1,0,-9,0,-7,4,.,.,.,.
COc1ccc(OC)c(NC(=O)C2CCCN(S(=O)(=O)c3cccc4cccnc34)C2)c1 (stereo not drawn),-2,4,1,60*,12,24*,40,9,7
COc1cc(/C=N/NC(=O)c2cccnc2)ccc1OS(=O)(=O)c1ccc(C)cc1,1,-11,1,30,12,.,.,.,.
Cc1c(Cl)cccc1NC(=O)COC(=O)c1c2c(nc3ccccc13)CCN(Cc1ccccc1)C2,0,-10,2,47,15,.,.,.,.
O=C(Nc1cccc(NC(=O)c2ccc(-c3ccc(Br)cc3)o2)c1)c1ccco1,0,-2,1,69*,11,33*,50*,6,1
COc1ccc(-c2nn(-c3ccccc3)cc2/C=N/NC(=O)c2ccc3c(c2)OCO3)cc1,-1,-10,1,.,.,.,.,.,.
O=C(NCc1cccc(F)c1)c1cccc2c1C(=O)c1ccc(N3CCOCC3)cc1S2(=O)=O,4,-2,3,49,15,.,.,.,.
N=c1sccn1CC(=O)N1N=C(c2ccc(Cl)cc2)CC1c1ccco1 (stereo not drawn),1,-1,0,53*,11,4,21,13*,12
COc1ccc(N2C(=O)c3[nH]nc(-c4ccccc4)c3C2c2ccc(F)cc2)cc1 (stereo not drawn),.,.,.,-22,35,.,.,.,.
SMILES,OXTR agonist,OXTR potentiator,V1R ag counter,TAAR1 antag,TAAR1 ag,TAAR1 nonsel count,TAAR1 ant conf,Ga16 ag counter,TAAR1 ag count
CCN(C(=O)c1ccc2c(c1)OCO2)C1CCS(=O)(=O)C1 (stereo not drawn),0,-5,0,-20,-1,.,.,.,.
Cc1ccccc1OCc1nnc(SCC(=O)Nc2ccc3nc(SCC(=O)NC(C)(C)C)sc3c2)n1C,1,-9,1,61*,22,43*,62*,10,6
CC(C)c1cc(-c2cc(C(=O)Nc3ccccc3)on2)nc(NCC2CC2)n1,-1,-12,2,.,.,.,.,.,.
Cc1ccccc1-c1cc(C(=O)NCc2cccc(Br)c2)n(CC2CC(c3cccnc3)=NO2)n1 (stereo not drawn),0,-3,1,69*,11,26*,38,7,9
COc1ccc(-c2cc(C(=O)N(C)CC(=O)Nc3cccc(F)c3)c3ccccc3n2)cc1OC,.,.,.,76*,15,44*,61*,11,8
CCN(CC)S(=O)(=O)c1ccc(S(=O)(=O)N(CC(=O)Nc2ccccc2)Cc2ccco2)cc1,8,-12,7,62*,17,31*,53*,9,9
Cc1cc2cc(CCNC(=O)C(=O)c3c[nH]c4ccccc34)c(=O)[nH]c2cc1C,2,-12,1,65*,19,30*,45,9,7

# Assay outcomes as filed in PubChem BioAssay.
